Assay results: ChEMBL document CHEMBL3596100, “The synthesis and biological activity of novel anthracenone-pyranones and anthracenone-furans” (Bioorg Med Chem, 2015)
Calls of active or inactive are those of the source. The rule behind the calls is not given here.

Assays:
[1] = system: MIA; experiment: (§1) Growth inhibition of human MIA cells after 72 hrs by MTT assay; type: functional
Summary of the method: (§2)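 Cells kept in DMEM with 10% FBS, glutamine, penicillin/streptomycin at 37 °C, 5% CO2; plated in duplicate at 2500–4000 cells/well, dosed 24 h later during log growth. After 72 h drug exposure, MTT read at 540 nm. […] Assays in triplicate, standard error reported.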

[2] = system: BE(2)-C; experiment: (§3) Growth inhibition of human BE(2)-C cells after 72 hrs by MTT assay; type: functional; summary of the method: as §2
[3] = system: MCF7; experiment: Growth inhibition of human MCF7 cells after 72 hrs by MTT assay; type: functional; conditions: for GI50: MCF7, 72 h; summary of the method: as §2
[4] = system: NCI-H460; experiment: (§4) Growth inhibition of human H460 cells after 72 hrs by MTT assay; type: functional; summary of the method: as §2
[5] = system: HT-29; experiment: Growth inhibition of human HT-29 cells after 72 hrs by MTT assay; type: functional; conditions: for GI50: HT-29, 72 h; summary of the method: as §2
[6] = system: SMA; experiment: (§5) Growth inhibition of mouse SMA cells after 72 hrs by MTT assay; type: functional; summary of the method: as §2
[7] = system: A2780; experiment: Growth inhibition of human A2780 cells after 72 hrs by MTT assay; type: functional; conditions: for GI50: A2780, 72 h; summary of the method: as §2
[8] = system: U-87MG ATCC; experiment: (§6) Growth inhibition of human U87 cells after 72 hrs by MTT assay; type: functional; summary of the method: as §2
[9] = system: A-431; experiment: Growth inhibition of human A431 cells after 72 hrs by MTT assay; type: functional; conditions: for GI50: A-431, 72 h; summary of the method: as §2
[10] = system: DU-145; experiment: Growth inhibition of human DU145 cells after 72 hrs by MTT assay; type: functional; conditions: for GI50: DU-145, 72 h; summary of the method: as §2
[11] = as §1; type: functional; summary of the method: as §2
[12] = as §3; type: functional; summary of the method: as §2
[13] = as §4; type: functional; conditions: NCI-H460, 72 h; summary of the method: as §2
[14] = Growth inhibition of human SJ-G2 cells after 72 hrs by MTT assay; type: functional; conditions: SJ-G2, 72 h; summary of the method: as §2
[15] = as §5; type: functional; summary of the method: as §2
[16] = as §6; type: functional, U-87MG ATCC; conditions: U-87 MG; summary of the method: as §2

Structure (SMILES) | growth inhibition (GI) [1] | growth inhibition (GI) [2] | growth inhibition (GI) [3] | growth inhibition (GI) [4] | growth inhibition (GI) [5] | growth inhibition (GI) [6] | growth inhibition (GI) [7] | growth inhibition (GI) [8] | growth inhibition (GI) [9] | GI50 [11] | GI50 [12] | GI50 [3] | GI50 [13] | GI50 [5] | GI50 [14] | GI50 [15] | GI50 [7] | GI50 [16] | GI50 [9] | GI50 [10] | further results
Cc1cc2c(c3oc(-c4ccccc4)cc(=O)c13)C(=O)c1c(O)cccc1C2=O | Active | Active | Active | Active | Active | Active | Active | Active | Active |  |  |  |  |  |  |  |  |  |  |  | growth inhibition (GI) [10]: Active
Cc1cc2c(c3oc(-c4ccccc4)cc13)C(=O)c1c(O)cccc1C2=O | Active | Active | Active | Active | Active | Active | Active | Active | Active |  |  |  |  |  |  |  |  |  |  |  | 
Cc1cc2c(c3oc(-c4ccccc4)cc13)C(=O)c1c(OC(C)C)cccc1C2=O | Active | Active | Active | Active | Active | Active | Active | Active | Active |  |  |  |  |  |  |  |  |  |  |  | 
Cc1cc2c(c3oc(C(=O)c4ccccc4)cc13)C(=O)c1c(O)cccc1C2=O | Active | Active | Active | Active | Active | Active | Active | Active | Active |  |  |  |  |  |  |  |  |  |  |  | 
Cc1cc2c(c3oc(=O)c(CCCC#N)cc13)C(=O)c1c(O)cccc1C2=O |  |  |  |  |  |  |  |  |  | 15 µM | 11 µM | 12 µM | 9 µM | 14 µM | 22 µM | 9.8 µM | 10 µM | 11 µM | 12 µM | 3.2 µM | 
CCCc1cc2c(C)cc3c(c2o1)C(=O)c1c(O)cccc1C3=O |  |  |  |  |  |  |  |  |  | 1.7 µM | 0.88 µM | 2.2 µM | 3.1 µM | 1.2 µM | 1 µM | 1.3 µM | 1.5 µM | 6.6 µM | 2.3 µM | 0.86 µM | 
CCCc1cc(=O)c2c(C)cc3c(c2o1)C(=O)c1c(O)cccc1C3=O |  |  |  |  |  |  |  |  |  | 1.7 µM | 1.8 µM | 1.8 µM | 1.4 µM | 3.2 µM | 1.7 µM | 1.5 µM | 2.4 µM | 2.8 µM | 1.6 µM | 1.2 µM | 
CCCCCCc1cc2c(C)cc3c(c2o1)C(=O)c1c(O)cccc1C3=O |  |  |  |  |  |  |  |  |  | 13 µM | 21 µM | 15 µM | 17 µM | 17 µM | 32 µM | 9.3 µM | 12 µM | 25 µM | 18 µM | 25 µM | 
Cc1cc2c(c3oc(=O)c(C(C)(C)O)cc13)C(=O)c1c(OC(C)C)cccc1C2=O |  |  |  |  |  |  |  |  |  | 23 µM | 27 µM | 20 µM | 22 µM | 30 µM | 14 µM | 30 µM | 28 µM | 30 µM | 19 µM | 40 µM | 
C=C(C)c1cc(=O)c2c(C)cc3c(c2o1)C(=O)c1c(O)cccc1C3=O |  |  |  |  |  |  |  |  |  | 2 µM | 5.9 µM | 1.4 µM | 3.9 µM | 1.6 µM | 4.7 µM | 1.7 µM | 1.6 µM | 3.4 µM | 1.8 µM | 1.5 µM | 
